In ChEMBL document CHEMBL1268859, “Diarylheptanoids from the Rhizomes of Curcuma kwangsiensis” (J Nat Prod, 2010):

Tested on: RAW264.7
Experiment: Antiinflammatory activity in mouse RAW264.7 cells assessed as inhibition of LPS-induced NO production by MTT assay
Type: functional, cell-based
Conditions: in the assay text read “Griess assay” for “MTT assay”
Method in brief: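 RAW 264.7 mouse macrophages in RPMI 1640 with 10% heat-inactivated FBS, penicillin and streptomycin, seeded 1 × 10⁵ cells/well, adhered 2 h at 37 °C, 5% CO₂. Stimulated with LPS 1 µg/mL for 24 h with or without test agents at various concentrations (DMSO, 0.2% v/v final). Supernatant nitrite read with Griess reagent against a nitrite standard line. MTT viability after 24 h.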

Oc1ccc(/C=C/CC[C@@H](O)CCc2ccc(O)cc2)cc1 was tested, and the IC50 was 16.1 µM.

Oc1ccc(/C=C/CC[C@H](O)CCc2ccc(O)c(O)c2)cc1 showed an IC50 of 42 µM.

With Oc1ccc(/C=C/CC[C@@H](O)CCc2ccc(O)c(O)c2)cc1 the IC50 was 20.6 µM.

In the case of Oc1ccc(CCCC[C@H](O)CCc2ccc(O)c(O)c2)cc1, the IC50 is reported as 5.83 µM.

Oc1ccc(CCCC[C@@H](O)CCc2ccc(O)c(O)c2)cc1 gave an IC50 of 9.66 µM.

Oc1ccc(CC[C@H](O)CC/C=C/c2ccccc2)cc1O showed an IC50 of 7.34 µM.

In the case of CC(=O)O[C@@H](CC/C=C/c1ccc(O)cc1)CCc1ccc(O)c(O)c1, the IC50 is reported as 6.54 µM.

Work on CC(=O)O[C@H](CC/C=C/c1ccc(O)cc1)CCc1ccc(O)c(O)c1 yielded an IC50 of 15.6 µM.

CC(=O)O[C@@H](CCCCc1ccc(O)cc1)CCc1ccc(O)c(O)c1 gave an IC50 of 49.5 µM.

Work on CC(=O)O[C@H](CCCCc1ccc(O)cc1)CCc1ccc(O)c(O)c1 yielded an IC50 of 28.5 µM.

O=C(CC/C=C/c1ccc(O)cc1)CCc1ccc(O)cc1 showed an IC50 of 8.93 µM.

Work on O=C(CCCCc1ccc(O)cc1)CCc1ccc(O)cc1 yielded an IC50 of 5.58 µM.

COc1cc(CCC(=O)CCCCc2ccc(O)cc2)ccc1O was tested, and the IC50 was 10.6 µM.

COc1cc(CCC(=O)/C=C/CCc2ccc(O)cc2)ccc1O gave an IC50 of 2.69 µM.

Oc1ccc(/C=C/CC[C@H](O)CCc2ccc(O)cc2)cc1 gave an IC50 of 9.83 µM.

Molecule Oc1ccc(CC[C@@H](O)CC/C=C/c2ccccc2)cc1O has an IC50 of 3.86 µM.

O=C(CC/C=C/c1ccccc1)CCc1ccc(O)cc1 gave an IC50 of 6.98 µM.

O=C(/C=C/C=C/c1ccc(O)cc1)CCc1ccc(O)cc1 showed an IC50 of 4.79 µM.

C[C@]12CCC(=O)C=C1CC[C@@H]1[C@@H]2[C@@H](O)C[C@@]2(C)[C@H]1CC[C@]2(O)C(=O)CO [HYDROCORTISONE] gave an IC50 of 40.6 µM.

COc1ccc2c(c1)c(CC(=O)O)c(C)n2C(=O)c1ccc(Cl)cc1 [INDOMETHACIN] gave an IC50 of 13 µM.
